ChEMBL document CHEMBL1131203, “Second generation "peptoid" CCK-B receptor antagonists: identification and development of N-(adamantyloxycarbonyl)-alpha-methyl-(R)-tryptophan derivative (CI-1015) with an improved pharmacokinetic profile” (J Med Chem, 1998)

Columns and labels:
[1] = Maximum plasma concentration was evaluated in DMA:H2O solution at a dose of 20 mg/kg orally; type: ADME, organism-based; set-up: dose 20 mg/kg, route oral; conditions: po
In short: (§1)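 Fasted male Wistar rats, groups of 3–4, given a single oral 20 mg/kg dose in the stated vehicle. Heparinized plasma was collected from an implanted jugular-vein cannula at serial times out to 24 h, kept frozen, and assayed by validated HPLC-fluorescence. Cmax, tmax, AUC(0–∞) and terminal t1/2 were obtained by noncompartmental analysis. Values are means (%RSD).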

Mus musculus [2] = assay: Concentration in forebrain after intravenous injection evaluated after 5 min. at a dose of 1 mg/kg; type: functional
In short: (§2)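 Ex vivo binding: mice were dosed iv with compound or vehicle, given either as saline or as 10% EtOH–60% propylene glycol–30% saline. Forebrains were taken at 5, 10 or 20 min, homogenized in HEPES buffer with bacitracin at pH 7.2, and incubated with 50 pM [125I]BH-CCK8s for 2 h at 22 °C. After filtration, bound radioligand was gamma-counted and read against calibration curves prepared in vehicle tissue. Detection limit was about 1 pmol/forebrain. n = 3–13.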

[3] = Pharmacokinetic parameter tmax was evaluated in 100% PEG solution at a dose of 20 mg/kg orally; type: ADME, organism-based; set-up: dose 20 mg/kg, route oral; conditions: in vivo, po; in short: as §1
[4] = target: T1, Gastrin/cholecystokinin type B receptor (Mus musculus, UniProt P56481); assay: Inhibitory concentration against radioligand [125I]Bolton-Hunter labeled CCK-8 to cholecystokinin type B receptor in the mouse cerebral cortex; type: tissue-based
T1 sequence (P56481 whole entry): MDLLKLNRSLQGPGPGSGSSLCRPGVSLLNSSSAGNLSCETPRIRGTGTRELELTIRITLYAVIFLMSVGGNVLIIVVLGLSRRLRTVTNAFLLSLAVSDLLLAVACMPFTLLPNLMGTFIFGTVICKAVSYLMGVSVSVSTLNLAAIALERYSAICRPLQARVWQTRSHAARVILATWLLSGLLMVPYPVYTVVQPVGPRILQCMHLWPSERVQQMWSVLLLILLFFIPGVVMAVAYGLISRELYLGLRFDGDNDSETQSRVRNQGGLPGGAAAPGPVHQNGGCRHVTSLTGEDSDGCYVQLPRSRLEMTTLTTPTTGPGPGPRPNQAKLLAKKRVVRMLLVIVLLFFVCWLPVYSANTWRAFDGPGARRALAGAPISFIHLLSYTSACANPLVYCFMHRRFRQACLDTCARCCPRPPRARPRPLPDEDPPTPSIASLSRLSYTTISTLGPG

[5] = Pharmacokinetic parameter half-life was evaluated in HP-beta-CD solution at a dose of 20 mg/kg orally; type: ADME, organism-based; set-up: dose 20 mg/kg, route oral; conditions: in vivo, po; in short: as §1
Mus musculus [6] = assay: Concentration in forebrain after intravenous injection evaluated after 10 min. at a dose of 1 mg/kg; type: functional; in short: as §2
[7] = Pharmacokinetic parameter tmax was evaluated in HP-beta-CD solution at a dose of 20 mg/kg orally; type: ADME, organism-based; set-up: dose 20 mg/kg, route oral; conditions: in vivo, po; in short: as §1
[8] = Pharmacokinetic parameter AUC was evaluated in 100% PEG solution at a dose of 20 mg/kg orally; type: ADME, organism-based; set-up: dose 20 mg/kg, route oral; conditions: in vivo, po; in short: as §1
[9] = target: T2, Cholecystokinin receptor type A (Rattus norvegicus, UniProt P30551); assay: Inhibitory concentration against radioligand [125I]Bolton-Hunter labeled CCK-8 to cholecystokinin type A receptor in the rat pancreas
T2 sequence (P30551 whole entry): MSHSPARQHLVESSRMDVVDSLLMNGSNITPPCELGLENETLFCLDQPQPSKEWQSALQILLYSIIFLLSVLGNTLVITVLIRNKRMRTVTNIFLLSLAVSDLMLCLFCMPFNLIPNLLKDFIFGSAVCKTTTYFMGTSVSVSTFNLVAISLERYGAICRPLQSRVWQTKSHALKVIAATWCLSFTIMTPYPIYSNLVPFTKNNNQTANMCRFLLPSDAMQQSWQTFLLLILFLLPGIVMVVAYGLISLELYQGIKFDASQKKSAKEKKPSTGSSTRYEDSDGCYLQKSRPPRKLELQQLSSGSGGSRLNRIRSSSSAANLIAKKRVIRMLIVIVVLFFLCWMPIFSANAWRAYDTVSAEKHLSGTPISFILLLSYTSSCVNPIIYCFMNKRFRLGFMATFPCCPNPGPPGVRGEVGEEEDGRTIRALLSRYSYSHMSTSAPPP

[10] = Maximum plasma concentration evaluated in 100% PEG solution at a dose of 20 mg/kg orally; type: ADME, organism-based; set-up: dose 20 mg/kg, route oral; conditions: po; in short: as §1
[11] = Maximum plasma concentration evaluated in HP-beta-CD solution at a dose of 20 mg/kg orally; type: ADME, organism-based; set-up: dose 20 mg/kg, route oral; conditions: po; in short: as §1
[12] = Pharmacokinetic parameter half-life was evaluated in DMA:H2O solution at a dose of 20 mg/kg orally; type: ADME, organism-based; set-up: dose 20 mg/kg, route oral; conditions: in vivo, po; in short: as §1
[13] = Absolute oral bioavailability was evaluated in 100% PEG solution at a dose of 20 mg/kg orally; type: ADME, organism-based; conditions: eutheria, in vivo
In short: (§3)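 Fasted male Wistar rats, groups of 3–4, given a single 20 mg/kg dose po or iv in the stated vehicle. Heparinized plasma was drawn from a jugular-vein cannula at serial times out to 24 h and assayed by validated HPLC-fluorescence. Absolute bioavailability is the dose-normalized ratio of AUC after po dosing to AUC after iv dosing.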

[14] = Pharmacokinetic parameter tmax evaluated in 0.5% methylcellulose suspension at a dose of 20 mg/kg orally; type: ADME, organism-based; set-up: dose 20 mg/kg, route oral; conditions: in vivo, po; in short: as §1
[15] = Pharmacokinetic parameter AUC was evaluated in 0.5% methylcellulose suspension at a dose of 20 mg/kg orally; type: ADME, organism-based; set-up: dose 20 mg/kg, route oral; conditions: in vivo, po; in short: as §1
[16] = Maximum plasma concentration was evaluated in 0.5% methylcellulose suspension at a dose of 20 mg/kg orally; type: ADME, organism-based; set-up: dose 20 mg/kg, route oral; conditions: po; in short: as §1
[17] = Absolute oral bioavailability evaluated in 0.5% methylcellulose suspentionat a dose of 20 mg/kg orally; type: ADME, organism-based; conditions: eutheria, in vivo; in short: as §3
[18] = Pharmacokinetic parameter half-life was evaluated in 100% PEG solution; type: ADME, organism-based; conditions: in vivo; in short: as §1
[19] = Absolute oral bioavailability was evaluated in DMA:H2O solution at a dose of 20 mg/kg orally; type: ADME, organism-based; conditions: eutheria, in vivo; in short: as §3
[20] = Pharmacokinetic parameter tmax was evaluated in DMA:H2O solution at a dose of 20 mg/kg orally; type: ADME, organism-based; set-up: dose 20 mg/kg, route oral; conditions: in vivo, po; in short: as §1
[21] = Pharmacokinetic parameter AUC was evaluated in HP-beta-CD solution at a dose of 20 mg/kg orally; type: ADME, organism-based; set-up: dose 20 mg/kg, route oral; conditions: in vivo, po; in short: as §1
Mus musculus [22] = assay: Concentration in forebrain after intravenous injection evaluated after 20 min. at a dose of 1 mg/kg; type: functional; in short: as §2
[23] = Pharmacokinetic parameter AUC was evaluated in DMA:H2O solution at a dose of 20 mg/kg orally; type: ADME, organism-based; set-up: dose 20 mg/kg, route oral; conditions: in vivo, po; in short: as §1
[24] = Ratio of IC50 towards CCK-A receptor and CCK-B receptor
[25] = Oral bioavailability (dosed in HP-beta-CD solution) (dose 20 mg/kg p.o.); type: ADME, organism-based; conditions: eutheria, in vivo; in short: as §3

- Cmax [1]: 212 ng/mL
- Tmax [3]: 2.8 h
- IC50 [4]: 0.0063 µM
- half-life [5]: 1.5 h
- Tmax [7]: 0.9 h
- AUC [8]: 886 ng·h/mL
- IC50 [9]: 0.78 µM
- Cmax [10]: 167 ng/mL
- Cmax [11]: 416 ng/mL
- half-life [12]: 2.3 h
- bioavailability [13]: 9.6%
- Tmax [14]: 2.9 h
- AUC [15]: 188 ng·h/mL
- Cmax [16]: 42 ng/mL
- bioavailability [17]: 2%
- half-life [18]: 1.1 h
- bioavailability [19]: 9.6%
- Tmax [20]: 1.2 h
- AUC [21]: 1440 ng·h/mL
- AUC [23]: 890 ng·h/mL
- Ratio [24]: 123
- bioavailability [25]: 16%
SMILES: C[C@](Cc1c[nH]c2ccccc12)(NC(=O)OC1C2CC3CC(C2)CC1C3)C(=O)N[C@H](CO)Cc1ccccc1 (stereo not given in full)
- Brain level (Mus musculus [2]): 40 pmol/forebrain
- Brain level (Mus musculus [6]): 68 pmol/forebrain
- Brain level (Mus musculus [22]): 43 pmol/forebrain
